Experimental data from different studies.
BRAF: Serine/threonine-protein kinase B-raf (BRAF, Homo sapiens, UniProt P15056)
BRAF V600E: Serine/threonine-protein kinase B-raf (BRAF, Homo sapiens, UniProt P15056, V600E)

Compound	target	effect on	mode	technique	tested at	measurement	value
COc1cc(Nc2c(C#N)cnc3cc(OCCCN4CCN(C)CC4)c(OC)cc23)c(Cl)cc1Cl	BRAF	cell-free assay			0.5 µM	remaining signal	91.7%
Cc1ccc(C(CS(=O)(=O)c2ccccc2)=NNC2=NC(=O)C(=NNc3ccc(Cl)cc3)S2)cc1	BRAF V600E	enzyme activity	inhibitor	ATP luminescence	0.1 µM	inhibition	46%
O=C(Nc1cnn(-c2csc(C(=O)NC3COC3)c2)c1)Nc1c(F)cccc1Cl	BRAF	enzyme activity	inhibitor		5 µM	remaining activity	99.9%
CC1CCCN1c1nccc(-c2cnn3ncccc23)n1 (stereo not shown)	BRAF	binding			1 µM	remaining binding	100%
Nc1ncnc2occ(-c3ccc(NC(=O)Nc4cc(C(F)(F)F)ccc4F)cc3)c12	BRAF V600E	cell-free assay			20 µM	remaining signal	0.05%
Cc1ccc(C(=O)Nc2ccc(CN3CCN(C)CC3)c(C(F)(F)F)c2)cc1C#Cc1cnc2cccnn12	BRAF V600E	cell-free assay			23.5 nM	remaining signal	4.5%
N[C@@H]1CCN(c2nccc(-c3cnn4ncccc34)n2)C1	BRAF	binding			1 µM	remaining binding	100%
COc1ccc2c(c1)O[C@H](c1ccc(OC)c(OC)c1)C[C@@H]2NC(=O)C1(c2ccc3c(c2)OC(F)(F)O3)CC1	BRAF V600E	cell-free assay		competition with immobilised ligand	1 µM	remaining binding	93%
Cc1ccc(C(=O)NCc2ccsc2)cc1C#Cc1cn(C(C)C)c2ncnc(N)c12	BRAF	enzyme activity	inhibitor		1 µM	activity vs control	47%
c1nc2c(Nc3ccc4c(c3)OCCO4)nc(Nc3ccc4c(c3)OCCO4)nc2[nH]1	BRAF	enzyme activity	inhibitor		10 µM	activity vs control	92%
C[C@@H]1CCN(C(=O)CC#N)C[C@@H]1N(C)c1ncnc2[nH]ccc12	BRAF	cell-free assay			0.5 µM	remaining signal	93.7%
Cc1ccc(C(CS(=O)(=O)c2ccccc2)=NNC2=NC(=O)C(=NNc3ccccc3)S2)cc1	BRAF V600E	enzyme activity	inhibitor	ATP luminescence	1 µM	inhibition	67%
C[S+]([O-])c1ccc(-c2nc(-c3ccncc3)c(-c3ccc(F)cc3)[nH]2)cc1 (stereo not shown)	BRAF	cell-free assay			0.5 µM	remaining signal	78.8%
C[C@H](c1ccc(F)cc1)N(Cc1cccc(C(=O)O)c1)C(=O)c1cnc2ccccc2c1	BRAF V600E	cell-free assay		competition with immobilised ligand	1 µM	remaining binding	100%
Cc1ccc(C(CS(=O)(=O)c2ccccc2)=NNc2nc(-c3ccc(OCCCCOc4ccc(-c5csc(NN=C(CS(=O)(=O)c6ccccc6)c6ccc(C)cc6)n5)cc4)cc3)cs2)cc1	BRAF V600E	enzyme activity	inhibitor	ATP luminescence	10 nM	inhibition	32%
CC(C)(C)c1nc2c(s1)c1nc(N)ncc1c1ccc(NS(=O)(=O)c3c(F)cccc3F)c(F)c12	BRAF V600E	enzyme activity	inhibitor	radiometric	1 µM	remaining activity	27%

Compound	target	effect on	mode	technique	tested at	measurement	value
Cc1nc(C2CCN(C(=O)c3ccc(OC(F)(F)F)cc3N)CC2)c2ncc(N3CCN(C)CC3)cc2n1	BRAF	cell-free assay		competition with immobilised ligand	1 µM	remaining binding	100%
Cc1cc(NC(=O)c2cccc3cc(-c4cccc5[nH]nc(N)c45)ccc23)ccc1F	BRAF	enzyme activity	inhibitor		0.1 µM	activity vs control	99%
CC(C)(C)c1nc(-c2cccc(NS(=O)(=O)c3c(F)cccc3F)c2F)c(-c2ccnc(N)n2)s1	BRAF	enzyme activity	inhibitor	radiometric	1 µM	activity vs control	5%
Cc1c(NC(=O)c2cc(C(N)=O)nc3cc(F)ccc23)c(C(F)(F)F)nn1Cc1ccc(C(C)(C)C)cc1	BRAF V600E	cell-free assay		competition with immobilised ligand	1 µM	remaining binding	98%
CN(c1nccc(-c2cnn3ncccc23)n1)C1CC1	BRAF	binding			1 µM	remaining binding	100%
NC(=S)NN=C(CS(=O)(=O)c1ccccc1)c1ccc(F)cc1	BRAF V600E	enzyme activity	inhibitor	ATP luminescence	1 µM	inhibition	76%
O=C(Nc1cccnn1)N1CCC(=Cc2cccc(Oc3ccc(C(F)(F)F)cn3)c2)CC1	BRAF V600E	cell-free assay		competition with immobilised ligand	1 µM	remaining binding	100%
Cc1ccc(C(CS(=O)(=O)c2ccccc2)=NNC2=NC(=O)C(=NNc3ccc([N+](=O)[O-])cc3)S2)cc1	BRAF V600E	enzyme activity	inhibitor	ATP luminescence	10 nM	inhibition	31%
O=C(Nc1cnn(-c2csc(C(=O)NC3COC3)c2)c1)Nc1ccccc1Cl	BRAF	enzyme activity	inhibitor		5 µM	remaining activity	93.3%
CNC(=O)c1ccc(Nc2ncc(C(F)(F)F)c(NCc3nccnc3N(C)S(C)(=O)=O)n2)cc1	BRAF V600E	cell-free assay		competition with immobilised ligand	0.1 µM	remaining binding	100%
Cc1ccc(C(CS(=O)(=O)c2ccccc2)=NN=C2N=C(c3ccc(C)cc3)CS2)cc1	BRAF V600E	enzyme activity	inhibitor	ATP luminescence	10 µM	inhibition	86%
COc1ccc2cc(OCC3(C(=O)O)CN(C(=O)c4ccc(F)cc4)C3)ccc2c1	BRAF	cell-free assay		competition with immobilised ligand	1 µM	remaining binding	93%
COc1ccc(-c2csc(NN=C(CS(=O)(=O)c3ccccc3)c3ccc(F)cc3)n2)cc1	BRAF V600E	enzyme activity	inhibitor	ATP luminescence	10 µM	inhibition	89%
Cn1nc(C(=O)NCc2ccc(C(=O)O)cc2)cc1-c1ccc2[nH]ccc2c1	BRAF	cell-free assay		competition with immobilised ligand	0.1 µM	remaining binding	74%
Cc1ccc(C(CS(=O)(=O)c2ccccc2)=NNc2nc(C)c(N=Nc3ccccc3)s2)cc1	BRAF V600E	enzyme activity	inhibitor	ATP luminescence	1 µM	inhibition	63%
